ChEMBL document CHEMBL1938344, “Antiangiogenic activity of 3,4-seco-cycloartane triterpenes from Thai Gardenia spp. and their semi-synthetic analogs” (Bioorg Med Chem Lett, 2012)
Active and inactive are the calls of the source. The rule behind the calls is not given here.

How the values were obtained:
Aorta [1] = test: Antiangiogenic activity in Wistar rat thoracic aortic rings assessed as inhibition of microvessel sprouting at 25 uM after 7 days by phase-contrst microscopy; format: functional; conditions: 168 h
Method in brief: (§1)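 Thoracic aorta from six-week-old SPF male Wistar rat, everted, cut into 1-mm rings, embedded in porcine tendon collagen gel (30 min, 37 °C). Rings overlaid with RPMI 1640 plus 1% TIS+ containing compound doses or DMSO; 7 days at 37 °C, 5% CO2. Sprout length from cut end to capillary mid-point by phase-contrast microscopy; mean ± SD, n = 6.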

[2] = biological target: T1, Mitogen-activated protein kinase; ERK1/ERK2 (Homo sapiens) (UniProt P27361+P28482); test: Inhibition of VEGF-induced Erk1/2 phosphorylation in HUVEC pretreated for 60 mins prior VEGF stimulation measured after 10 mins by Western blotting; format: protein assay
Method in brief: (§2)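 Cells pretreated 1 h with 0–10 µM compound or DMSO, then stimulated with VEGF (10 ng/mL) for 10 min, PBS-washed, lysed with M-PER, protein by microBCA. Blots probed for phospho-Erk1/2 or phospho-Akt (4 °C overnight) and total Erk1/2 or Akt (room temperature); chemiluminescent detection; mean ± SD, n = 3.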

HUVEC [3] = test: Antiangiogenic activity in HUVEC assessed as inhibition of tubule formation at 5 uM after 12 hrs by inverted light microscopy; format: functional, cell-based; conditions: Homo sapiens
Method in brief: (§3)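 Cells suspended in HuMedia EG2 with graded doses or DMSO vehicle, seeded onto solidified Matrigel and incubated 12 h at 37 °C, 5% CO2. Capillary-like tube length measured microscopically against vehicle control; mean ± SD, n = 5.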

HUVEC [4] = test: Antiangiogenic activity in HUVEC assessed as inhibition of cell proliferation after 72 hrs by WST-8-based spectrophotometry; format: functional; conditions: Homo sapiens
Method in brief: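 Cells seeded in HuMedia EG2, 24 h at 37 °C, 5% CO2, then fresh medium with graded doses or DMSO vehicle for 72 h. Proliferation read by WST-8 at 450 nm; mean ± SD, n = 5; IC50 from dose–response.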

[5] = biological target: T1, Mitogen-activated protein kinase; ERK1/ERK2 (Homo sapiens); test: Inhibition of VEGF-induced Erk1/2 phosphorylation in HUVEC at 2.5 to 10 uM pretreated for 60 mins prior VEGF stimulation measured after 10 mins by Western blotting; format: protein assay; conditions: TDE = time-dependent effect; method in brief: as §2
HUVEC [6] = test: Antiangiogenic activity in HUVEC assessed as inhibition of tubule formation after 12 hrs by inverted light microscopy; format: functional, cell-based; conditions: Homo sapiens; method in brief: as §3
HUVEC [7] = test: Antiangiogenic activity in HUVEC assessed as inhibition of VEGF-induced cell migration at 50 uM after 6 hrs by boyden chamber assay; format: functional, cell-based; conditions: Homo sapiens
HUVEC [8] = test: Inhibition of VEGF-induced Akt phosphorylation in HUVEC at 2.5 to 10 uM pretreated for 60 mins prior VEGF stimulation measured after 10 mins by Western blotting; format: cell-based; conditions: Homo sapiens; method in brief: as §2
HUVEC [9] = test: Antiangiogenic activity in HUVEC assessed as inhibition of tubule formation at 20 uM after 12 hrs by inverted light microscopy; format: functional, cell-based; conditions: Homo sapiens; method in brief: as §3
Aorta [10] = test: Antiangiogenic activity in Wistar rat thoracic aortic rings assessed as inhibition of microvessel sprouting after 7 days by phase-contrst microscopy; format: functional, tissue-based; method in brief: as §1

T1 sequence (P27361 whole entry, looked up): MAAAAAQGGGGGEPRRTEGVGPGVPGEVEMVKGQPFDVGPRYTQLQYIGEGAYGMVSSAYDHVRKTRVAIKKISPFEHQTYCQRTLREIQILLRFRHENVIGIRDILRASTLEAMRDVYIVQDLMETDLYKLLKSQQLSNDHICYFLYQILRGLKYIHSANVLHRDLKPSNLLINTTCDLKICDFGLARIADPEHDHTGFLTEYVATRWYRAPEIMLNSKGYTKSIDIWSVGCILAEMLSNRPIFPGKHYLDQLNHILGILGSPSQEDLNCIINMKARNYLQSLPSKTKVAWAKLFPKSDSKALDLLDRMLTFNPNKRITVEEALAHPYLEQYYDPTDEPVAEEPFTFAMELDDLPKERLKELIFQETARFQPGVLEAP
T1 sequence (P28482 whole entry, looked up): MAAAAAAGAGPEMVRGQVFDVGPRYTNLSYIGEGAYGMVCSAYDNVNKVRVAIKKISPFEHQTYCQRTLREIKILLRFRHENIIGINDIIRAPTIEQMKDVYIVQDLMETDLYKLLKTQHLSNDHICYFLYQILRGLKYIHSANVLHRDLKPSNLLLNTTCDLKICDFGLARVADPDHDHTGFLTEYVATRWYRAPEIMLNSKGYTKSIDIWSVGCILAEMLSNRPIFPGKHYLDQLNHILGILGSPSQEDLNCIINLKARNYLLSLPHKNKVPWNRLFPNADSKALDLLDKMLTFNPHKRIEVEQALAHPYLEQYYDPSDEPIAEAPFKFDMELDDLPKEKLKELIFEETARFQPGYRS

**Q.** For C=C1C(=O)O[C@@H]2C[C@@H]3[C@]4(CC[C@]5(C)[C@@H]([C@H](C)CC/C=C(\C)COC(=O)c6ccncc6)CC[C@@]35C)C[C@]4(CCC(=O)OC)[C@H]12, which inhibition at 25 µM (Aorta [1]) is on record?
**A.** Its inhibition at 25 µM is 10%.

**Q.** Which inhibition at 25 µM (Aorta [1]) does the source give for C=C1C(=O)O[C@@H]2C[C@@H]3[C@]4(CC[C@]5(C)[C@@H]([C@H](C)CC/C=C(\C)C=O)CC[C@@]35C)C[C@]4(CCC(=O)NCCCC)[C@H]12 here?
**A.** Its inhibition at 25 µM is 10%.

**Q.** Which inhibition at 25 µM (Aorta [1]) does the source give for C=C1C(=O)O[C@@H]2C[C@@H]3[C@]4(CC[C@]5(C)[C@@H]([C@H](C)CC/C=C(\C)C=O)CC[C@@]35C)C[C@]4(CCC(=O)N[C@@H](Cc3ccccc3)C(=O)OC)[C@H]12 here?
**A.** Its inhibition at 25 µM is 10%.

**Q.** For C=C1C(=O)O[C@@H]2C[C@@H]3[C@]4(CC[C@]5(C)[C@@H]([C@H](C)CC/C=C(\C)COC(=O)c6ccc7ccccc7n6)CC[C@@]35C)C[C@]4(CCC(=O)OC)[C@H]12, which inhibition at 25 µM (Aorta [1]) is on record?
**A.** Its inhibition at 25 µM is 10%.

**Q.** For C=C1C(=O)O[C@@H]2C[C@@H]3[C@]4(CC[C@]5(C)[C@@H]([C@H](C)CC/C=C(\C)CO)CC[C@@]35C)C[C@]4(CCC(=O)OC)[C@H]12 [SOOTEPIN A], which inhibition at 25 µM (Aorta [1]) is on record?
**A.** The inhibition at 25 µM was 10%.

**Q.** For C=C1C(=O)O[C@@H]2C[C@@H]3[C@]4(CC[C@]5(C)[C@@H]([C@H](C)CC/C=C(\C)C=O)CC[C@@]35C)C[C@]4(CCC(=O)NC(C)(C)C)[C@H]12, which inhibition at 25 µM (Aorta [1]) is on record?
**A.** Its inhibition at 25 µM is 10%.

**Q.** For C=C1C(=O)O[C@@H]2C[C@@H]3[C@]4(CC[C@]5(C)[C@@H]([C@H](C)CCC=C(C)C)CC[C@@]35C)C[C@]4(CCC(=O)O)[C@H]12 [SOOTEPIN B], which inhibition [2] is on record?
**A.** Its inhibition is “Dose-dependent effect”.

**Q.** What about the inhibition (HUVEC [3]) of the same compound?
**A.** Its inhibition is “Active”.

**Q.** And the Activity (HUVEC [4])?
**A.** The Activity was “Dose-dependent effect”.

**Q.** And the IC50 (HUVEC [4])?
**A.** Its IC50 is 1.2 µM.

**Q.** And the inhibition [5]?
**A.** The inhibition was “tde”.

**Q.** What about the IC50 (HUVEC [6]) of the same compound?
**A.** The IC50 was 11.2 µM.

**Q.** What about the inhibition (HUVEC [6]) of the same compound?
**A.** The inhibition was “Dose-dependent effect”.

**Q.** What about the Activity (HUVEC [7]) of the same compound?
**A.** Its Activity is “inactive”.

**Q.** And the inhibition at 25 µM (Aorta [1])?
**A.** The inhibition at 25 µM was 100%.

**Q.** What about the inhibition (HUVEC [8]) of the same compound?
**A.** Its inhibition is “inactive”.

**Q.** What about the inhibition (HUVEC [9]) of the same compound?
**A.** Its inhibition is “Active”.

**Q.** What about the inhibition (Aorta [10]) of the same compound?
**A.** Its inhibition is “Dose-dependent effect”.

**Q.** What about the IC50 (Aorta [10]; 168 h) of the same compound?
**A.** The IC50 was 4.46 µM.

**Q.** For C=C1C(=O)O[C@@H]2C[C@@H]3[C@]4(CC[C@]5(C)[C@@H]([C@H](C)CC/C=C(\C)C=O)CC[C@@]35C)C[C@]4(CCC(=O)O)[C@H]12 [CORONALOLIDE], which inhibition at 25 µM (Aorta [1]) is on record?
**A.** Its inhibition at 25 µM is 85%.

**Q.** For C=C1C(=O)O[C@@H]2C[C@@H]3[C@]4(CC[C@]5(C)[C@@H]([C@H](C)CC/C=C(\C)COC(=O)c6ccccc6)CC[C@@]35C)C[C@]4(CCC(=O)OC)[C@H]12, which inhibition at 25 µM (Aorta [1]) is on record?
**A.** Its inhibition at 25 µM is 10%.

**Q.** C=C1C(=O)O[C@@H]2C[C@@H]3[C@]4(CC[C@]5(C)[C@@H]([C@H](C)CCC=C(C)C)CC[C@@]35C)C[C@]4(CCC(=O)OC)[C@H]12 [TUBIFEROLIDE METHYL ESTER] was tested. Which inhibition at 25 µM (Aorta [1]) did it give?
**A.** Its inhibition at 25 µM is 40%.

**Q.** How did the inhibition at 25 µM (Aorta [1]) turn out when C=C1C(=O)O[C@H]2C[C@@H]3[C@@]4(CC[C@]5(C)[C@H]([C@@H](C)CC/C=C(\C)C=O)CC[C@@]35C)C[C@]4(CCC(=O)OC)[C@@H]12 [CORONALOLIDE METHYL ESTER] was run?
**A.** Its inhibition at 25 µM is 10%.

**Q.** How did the inhibition at 25 µM (Aorta [1]) turn out when C=C1C(=O)O[C@@H]2C[C@@H]3[C@]4(CC[C@]5(C)[C@@H]([C@H](C)CC/C=C(\C)C=O)CC[C@@]35C)C[C@]4(CCC(=O)N3C(=O)CCC3=O)[C@H]12 was run?
**A.** The inhibition at 25 µM was 10%.

**Q.** With C=C(C)[C@@H]1CC[C@@H]2[C@]3(CC[C@]4(C)[C@@H]([C@H](C)CCC=C(C)C)CC[C@@]24C)C[C@]13CCC(=O)O [SOOTEPIN E] as the compound, how does the inhibition at 25 µM (Aorta [1]) read?
**A.** The inhibition at 25 µM was 92%.

**Q.** How did the inhibition at 25 µM (Aorta [1]) turn out when C=C1C(=O)O[C@@H]2C[C@@H]3[C@]4(CC[C@]5(C)[C@@H]([C@H](C)CC/C=C(\C)C=O)CC[C@@]35C)C[C@]4(CCC(=O)Oc3ccccc3)[C@H]12 was run?
**A.** The inhibition at 25 µM was 10%.
